Results published in ChEMBL document CHEMBL1157061, “Polybioside, a neuroactive compound from the venom of the social wasp Polybia paulista” (J Nat Prod, 2010).
The source made the active and inactive calls. The calls are words filed in the database; no cut-off is given here.

Columns and labels:
Rattus norvegicus [1] = assay: Neurotoxicity in Wistar rat at 100 ng/kg, iv; type: toxicity, organism-based; conditions: in vivo, 0.0001 mg/kg
Procedure, shortened: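 Given peripherally at 100 ng/kg through an intravenous catheter placed in Wistar rats anaesthetised with chloral hydrate (7%, 350 mg/kg ip), to test passage across the blood-brain barrier; behaviour was then observed.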

Rattus norvegicus [2] = assay: Neurotoxicity in Wistar rat assessed as loss of sensor motor reflexes at 10 ng/kg, icv after 30 mins by wire suspension test; type: toxicity, organism-based; conditions: in vivo, icv_or_intrathecal, 1e-05 mg/kg, 0.5 h
Procedure, shortened: (§1)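 Adult male Wistar rats (250-300 g, acclimated one week) received 10 ng/kg ICV in 0.9% saline through a cannula placed about 2 h earlier. Behaviour was observed afterwards, including convulsions, piloerection and eye signs. Sensorimotor reflexes were scored by righting reflex and wire suspension test, with follow-up to recovery at 80 min.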

Thalamus = assay: Neuronal activity in Wistar rat brain paraventricular nucleus of thalamus assessed as c-Fos-immunoreactive neurons at 0.1 ug/ul, icv after 2 hrs by immunohistochemistry analysis; type: functional, tissue-based
Procedure, shortened: (§2)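 Adult male Wistar rats (250-300 g) were acclimated for one week and handled twice daily. An ICV cannula was placed about 2 h before dosing. Compound was given ICV in 10 µL 0.9% saline; saline-only controls (n = 3). After 2 h, rats were perfused with 4% formaldehyde (pH 9.5). Coronal 30 µm sections were stained with rabbit anti-c-Fos (1:5000, 18 h, RT), biotinylated goat anti-rabbit, ABC and DAB, with thionin counterstain. Immunoreactive cells were counted in fixed areas; Student's t-test, p<0.05.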

Brain [3] = assay: Neuronal activity in Wistar rat brain reuniens nucleus assessed as c-Fos-immunoreactive neurons at 0.1 ug/ul, icv after 2 hrs by immunohistochemistry analysis; type: functional, tissue-based; procedure, shortened: as §2
Rattus norvegicus [4] = assay: Neurotoxicity in Wistar rat assessed as tonic clonic crises at 10 ng/kg, icv up to 10 mins; type: toxicity, organism-based; conditions: in vivo, icv_or_intrathecal, 1e-05 mg/kg; procedure, shortened: as §1
Rattus norvegicus [5] = assay: Neurotoxicity in Wistar rat assessed as localized diffuse piloerection on head at 10 ng/kg, icv up to 10 mins; type: toxicity, organism-based; conditions: in vivo, icv_or_intrathecal, 1e-05 mg/kg; procedure, shortened: as §1
Hypothalamus = assay: Neuronal activity in Wistar rat brain paraventricular nucleus of hypothalamus assessed as c-Fos-immunoreactive neurons at 0.1 ug/ul, icv after 2 hrs by immunohistochemistry analysis; type: functional, tissue-based; procedure, shortened: as §2
Hippocampus = assay: Neuronal activity in Wistar rat brain hippocampus assessed as c-Fos-immunoreactive neurons at 0.1 ug/ul, icv after 2 hrs by immunohistochemistry analysis; type: functional, tissue-based; procedure, shortened: as §2
Rattus norvegicus [6] = assay: Neurotoxicity in Wistar rat assessed as convulsion at 10 ng/kg, icv after 5 mins; type: toxicity, organism-based; conditions: in vivo, icv_or_intrathecal, 1e-05 mg/kg; procedure, shortened: as §1
Rattus norvegicus [7] = assay: Neuronal activity in Wistar rat brain piriform cortex assessed as c-Fos-immunoreactive neurons at 0.1 ug/ul, icv after 2 hrs by immunohistochemistry analysis; type: functional, tissue-based; procedure, shortened: as §2
Brain [8] = assay: Neuronal activity in Wistar rat brain anterior hyphalamic area assessed as c-Fos-immunoreactive neurons at 0.1 ug/ul, icv after 2 hrs by immunohistochemistry analysis; type: functional, tissue-based; procedure, shortened: as §2
Rattus norvegicus [9] = assay: Neurotoxicity in Wistar rat assessed as localized diffuse piloerection around neck at 10 ng/kg, icv up to 10 mins; type: toxicity, organism-based; conditions: in vivo, icv_or_intrathecal, 1e-05 mg/kg; procedure, shortened: as §1
Rattus norvegicus [10] = assay: Neuronal activity in Wistar rat brain rhomboid nucleus assessed as c-Fos-immunoreactive neurons at 0.1 ug/ul, icv after 2 hrs by immunohistochemistry analysis; type: functional, tissue-based; conditions: Rhomboidal nucleus; procedure, shortened: as §2
Brain [11] = assay: Neuronal activity in Wistar rat brain dorsal intermediate nucleus assessed as c-Fos-immunoreactive neurons at 0.1 ug/ul, icv after 2 hrs by immunohistochemistry analysis; type: functional, tissue-based; procedure, shortened: as §2
Rattus norvegicus [12] = assay: Neuronal activity in Wistar rat brain lateral septal nucleus dorsal assessed as c-Fos-immunoreactive neurons at 0.1 ug/ul, icv after 2 hrs by immunohistochemistry analysis; type: functional, tissue-based; procedure, shortened: as §2
Rattus norvegicus [13] = assay: Neurotoxicity in Wistar rat assessed as partial closing of eyelids with porphyrin accumulation at 10 ng/kg, icv after 10 mins up to 30 mins; type: toxicity, organism-based, Eyelid; conditions: in vivo, icv_or_intrathecal, 1e-05 mg/kg; procedure, shortened: as §1
Brain [14] = assay: Neuronal activity in Wistar rat brain dorsomedial hyphalamic nucleus assessed as c-Fos-immunoreactive neurons at 0.1 ug/ul, icv after 2 hrs by immunohistochemistry analysis; type: functional, tissue-based; procedure, shortened: as §2

## N=C(CCc1c[nH]cn1)O[C@H]1O[C@H](CO)[C@@H](O)[C@H](O)[C@H]1O [POLYBIOSIDE]
Rattus norvegicus [1]
  Activity: Toxic
Rattus norvegicus [2]
  Activity: Toxic
Thalamus
  Activity: Active
Brain [3]
  Activity: Active
Rattus norvegicus [4]
  Activity: Toxic
Rattus norvegicus [5]
  Activity: Toxic
Hypothalamus
  Activity: Active
Hippocampus
  Activity: Active
Rattus norvegicus [6]
  Activity: Toxic
Rattus norvegicus [7]
  Activity: Active
Brain [8]
  Activity: Active
Rattus norvegicus [9]
  Activity: Toxic
Rattus norvegicus [10]
  Activity: Active
Brain [11]
  Activity: Active
Rattus norvegicus [12]
  Activity: Active
Rattus norvegicus [13]
  Activity: Toxic
Brain [14]
  Activity: Active
